Assay outcomes deposited in PubChem by several laboratories.
This is a sample that favours compounds with a hit; in the whole collection about 1.9% have one here.
DSG3 Ab inh = human desmoglein-3 autoantibody binding inhibition; DSG3-coupled beads, scFv-anti-DSG3-GFP binding, flow cytometry; active compounds read low; binding (percent of control), % at 10 µM; P32926; actives 0.48% (n = 310,000);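 active means binding more than 3 SD below its plate's average and above zero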;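 further: hits lower antibody fragment binding to DSG3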
Target sequence (P32926 whole entry, looked up, the tested form may be a part): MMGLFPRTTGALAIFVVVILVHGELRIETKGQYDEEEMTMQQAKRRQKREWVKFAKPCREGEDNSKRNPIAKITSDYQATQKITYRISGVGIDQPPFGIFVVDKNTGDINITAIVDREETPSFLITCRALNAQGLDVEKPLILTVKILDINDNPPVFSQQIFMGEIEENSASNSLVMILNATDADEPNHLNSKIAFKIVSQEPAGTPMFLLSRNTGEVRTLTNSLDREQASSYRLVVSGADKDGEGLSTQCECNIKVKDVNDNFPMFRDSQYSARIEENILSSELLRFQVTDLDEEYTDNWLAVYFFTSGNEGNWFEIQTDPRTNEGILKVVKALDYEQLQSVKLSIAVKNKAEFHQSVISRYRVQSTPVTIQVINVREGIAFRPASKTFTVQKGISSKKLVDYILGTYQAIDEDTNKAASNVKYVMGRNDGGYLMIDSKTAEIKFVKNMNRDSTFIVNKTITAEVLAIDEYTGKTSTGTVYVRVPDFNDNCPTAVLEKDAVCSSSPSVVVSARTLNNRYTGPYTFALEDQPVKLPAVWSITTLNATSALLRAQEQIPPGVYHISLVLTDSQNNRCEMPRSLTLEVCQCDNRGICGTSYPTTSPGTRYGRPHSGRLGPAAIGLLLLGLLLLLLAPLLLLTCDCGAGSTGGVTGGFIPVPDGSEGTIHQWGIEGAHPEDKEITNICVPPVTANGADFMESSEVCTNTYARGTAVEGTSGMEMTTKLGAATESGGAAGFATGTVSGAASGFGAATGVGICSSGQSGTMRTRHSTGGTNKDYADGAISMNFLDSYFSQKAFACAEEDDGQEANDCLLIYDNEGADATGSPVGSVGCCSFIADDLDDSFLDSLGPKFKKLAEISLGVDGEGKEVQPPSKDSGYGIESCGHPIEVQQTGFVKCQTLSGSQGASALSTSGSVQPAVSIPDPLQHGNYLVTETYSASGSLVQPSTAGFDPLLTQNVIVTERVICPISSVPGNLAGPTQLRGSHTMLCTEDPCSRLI
Tb MetRS inh = Trypanosoma brucei MetRS inhibition; purified T. brucei MetRS, ATP depletion, Kinase-Glo luminescence; inhibition, % at 11.9 µM; actives 0.4% (n = 360,000);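 active means inhibition above a per-plate cutoff of the control wells' mean inhibition plus 3 SD, cut at about 5.5% in these data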;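 further: 0% = DMSO wells median and 100% = median of wells with control inhibitor compound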
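assay system = parasite MetRS enzyme | timing = 15 min preincubation, 2 h reaction, all 25 °C | evaluation = percent inhibition relative to median high and low control wells | medium = HEPES buffer containing pyrophosphatase, BSA, spermine, DTT | compound = single dose, 11.9 µM final nominal, 0.9% final DMSO | detection = Kinase-Glo luminescence, ATP depletion format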
NadD inh = blocks S. aureus nicotinate mononucleotide adenylyltransferase; AID 602399; actives 0.78% (n = 360,000); purified NadD enzyme, colorimetric absorbance read-out; inhibition, % at 20 µM; in the data active means inhibition above about 26%
Rce1 inh = inhibitors of yeast Ras-converting enzyme; calls only; AID 2563; actives 0.27% (n = 290,000); Q03530; yeast membranes, quenched prenylated peptide cleavage fluorescence;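 active means fall in fluorescence gain of 50% or more versus controls, with final raw signal at or below 3038400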;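 further: plate controls were neutral control wells for no effect and wells lacking membranes for full effect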
HCV core dimer = HCV core protein dimerization inhibition; TR-FRET GST/Flag-core106 dimerization, 1536-well; inhibition, % at 5 µM; actives 0.33% (n = 300,000); AID 1899;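 active means inhibition above the mean of all tested compounds plus 3 SD, set per screening campaign, cut at about 45% in these data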
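System – GST-tagged and Flag-tagged HCV core protein residues 1-106 · Repeats – one well for each compound · Technique – TR-FRET 671 and 617 nm emission · Doses – one concentration, 5 µM, in 0.5% DMSO · Times – 4 h, 22.5 °C incubation · Also added – Eu donor and XL665 acceptor anti-tag antibodies · Measure – percent inhibition of core106 dimerization signal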
TbMetRS confirm = Trypanosoma brucei MetRS inhibition confirmed. shares compounds with Tb MetRS inh. T. brucei MetRS enzyme, luminescence (ATP depletion). inhibition, % at 11.9 µM. actives 93% (n = 1,400). AID 624412; in the data active means inhibition above about 7%
Jurkat cytotox = counter-screen for T. brucei MetRS inhibitors: Jurkat cell cytotoxicity; Jurkat cells viability, ATP luminescence; actives 12% (n = 1,400); inhibition, % at 8.3 µM; shares compounds with Tb MetRS inh; in the data active means inhibition above about 15%;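 further: 0% = vehicle and 100% = reference inhibitor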
TbMetRS FP orth = inhibits T. brucei methionyl tRNA synthetase in orthogonal FP test. actives 44% (n = 1,400). purified T. brucei MetRS, fluorescence polarization. shares compounds with Tb MetRS inh. AID 651607. inhibition, % at 11.9 µM; in the data active means inhibition above about 17%;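 further: 0% = vehicle wells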
An asterisk follows results filed as active; i = inactive; u = inconclusive; x = not tested or not shown.

SMILES	DSG3 Ab inh	Tb MetRS inh	NadD inh	Rce1 inh	HCV core dimer	TbMetRS confirm	Jurkat cytotox	TbMetRS FP orth
CC1=Nn2c(nnc2-c2cc(-c3ccccc3)n[nH]2)SC1	x	-1.6	6.9	i	-0.1	x	x	x
CCCCn1c(/C=C/c2ccco2)nc2ccccc21	104.2	0.0	1.6	i	44.0	x	x	x
O=c1c(Cc2ccc(Cl)cc2Cl)c(O)ccn1Cc1ccncc1	102.4	27.1*	2.7	i	-3.1	38.9*	-2.4	26.8*
CCC(Sc1ccc2nnc(-c3cccnc3)n2n1)C(=O)O (configuration not stated)	99.1	-0.6	-6.1	i	-13.9	x	x	x
O=C(NCc1nc2ncc(Br)cc2[nH]1)c1ccccc1	x	6.8*	-0.7	i	4.4	15.6*	0.5	8.2
COc1ccc(N(CC(=O)Nc2ccc(Cl)cc2)S(=O)(=O)c2c(C)n[nH]c2C)cc1	102.1	8.7*	-2.9	i	1.3	17.9*	3.6	9.9
CNC(=S)NNC(=O)c1ccc(=O)n(Cc2cccc(C(F)(F)F)c2)c1	103.9	6.1*	-2.8	i	0.8	12.7*	-2.0	2.9
C[C@H](O)[C@@H]1CN2CCc3c([nH]c4ccccc34)[C@@H]2C[C@@H]1N(C)C(=S)NCCc1ccccc1	x	7.8*	0.8	x	x	6.7*	6.4	10.5
CSc1scc2c1-c1nc(SCC(=O)C(C)(C)C)ncc1CC2	x	-0.4	-1.7	x	1.3	x	x	x
CCn1c(N2CCN(CC(=O)c3c[nH]c4ccccc34)CC2)nc2c1c(=O)[nH]c(=O)n2C	103.8	7.8*	7.4	i	2.8	19.3*	-0.1	4.9
Cc1nc2c(c3c1[nH]c1ccccc13)C(=O)CC(C)(C)C2	98.3	-1.6	-4.2	i	-7.5	x	x	x
COc1cc(OC)c(OC)cc1/C=N/Nc1nc2ccccc2[nH]1	122.0	8.7*	-0.2	i	-32.0	18.0*	6.0	31.1*
OC(c1cc(F)cc(Cl)c1)c1ncc(-c2ccc3ccccc3c2)[nH]1 (configuration not stated)	x	76.5*	13.0	x	x	92.0*	9.2	75.0*
N#C/C(=C\c1ccc(Cl)cc1)c1nc2ncccc2[nH]1	107.5	-1.4	9.1	i	2.1	x	x	x
CCc1cc(=O)oc2cc(C)cc(OCC(=O)NC(Cc3c[nH]c4ccc(O)cc34)C(=O)O)c12 (configuration not stated)	102.1	6.6*	3.9	i	3.6	9.7*	7.5	4.0
Cc1ccc(C2CC2C(=O)NNC(=S)Nc2ccc(Cl)cc2)cc1 (configuration not stated)	104.4	39.3*	7.8	i	1.2	66.5*	0.8	37.8*
CC(C)C(=O)Nc1cccc(NC(=S)NC(=O)c2ccc3c(c2)OCO3)c1	x	-0.3	-5.6	i	4.1	x	x	x
CS(=O)(=O)N1CCN(c2ccccc2NC(=O)Nc2cccc(Cl)c2)CC1	100.2	8.4*	-7.1	i	-6.3	23.9*	-3.8	73.9*
C=CCNc1ncnc2c1[nH]c1ccc(Cl)cc12	x	51.0*	6.9	i	-0.2	63.9*	17.7*	37.9*
CC(C)C[C@@H](CNCC(=O)[C@H](Cc1c[nH]c2ccccc12)NC(=O)c1[nH]cnc1C(=O)N[C@@H](C)CN)NC(=O)c1nc[nH]c1C(=O)N[C@@H](C)C(=O)O	114.8	22.8*	8.3	x	x	36.7*	-1.2	10.3
O=C(NNC(=O)c1cc(-c2ccc(Cl)c(Cl)c2)nc2ccccc12)Nc1ccccc1	u	45.1*	21.8	i	9.7	93.9*	2.2	80.9*
COCCCn1c(-c2cccc(Cl)c2)nc2c1c(=O)[nH]c(=O)n2Cc1ccccc1	110.9	-0.2	-6.0	i	11.9	x	x	x
O=C(OCC(=O)c1c[nH]c2ccccc12)c1ccc(OC(F)F)cc1	113.2	12.2*	-6.1	x	x	30.7*	4.1	29.0*
CCc1cccc(C)c1NC(=O)CSc1n[nH]c(N)n1	x	-0.2	-4.4	x	x	x	x	x
Cc1cc(C)c(NC(=O)COC(=O)CCn2c(C)csc2=O)c(C)c1	101.2	-0.3	1.8	i	-4.2	x	x	x
SMILES	DSG3 Ab inh	Tb MetRS inh	NadD inh	Rce1 inh	HCV core dimer	TbMetRS confirm	Jurkat cytotox	TbMetRS FP orth
O=C(CSc1ccc(Cl)cc1)N1N=CCC1c1ccccc1 (configuration not stated)	114.5	-0.1	-8.5	i	0.9	x	x	x
Cc1[nH]c2ccc(F)cc2c(=O)c1SC(F)(F)C(F)C(F)(F)F (configuration not stated)	113.1	13.0*	-2.1	i	1.7	19.8*	1.9	7.3
COc1ccc(C2CC(O)(c3ccccc3)Oc3cc(OC)c(OC)c(OC)c32)cc1 (configuration not stated)	109.1	-0.3	-10.1	i	14.2	x	x	x
CCOC(=O)c1c(NC(=O)C2C3C=CC(C3)C2C(=O)O)sc2c1CCC(C)C2 (configuration not stated)	97.6	-0.7	4.9	i	12.6	x	x	x
Cc1ccc(NC(=O)c2sc3nc(C)nc(N4CCN(c5ccccn5)CC4)c3c2C)c(C)c1	99.8	-0.9	11.7	i	27.6	x	x	x
O=C(NCc1cccnc1)c1nc(-c2ccccc2)n(-c2ccccc2)n1	114.0	0.3	-5.6	i	-11.2	x	x	x
COc1ccc(CNC(=O)CSc2nnc3c(n2)[nH]c2ccccc23)cc1	x	42.2*	-5.6	i	-3.2	81.4*	3.5	75.0*
O=Cc1ccc(-c2cccc([N+](=O)[O-])c2)o1	105.9	-0.1	-0.6	i	4.4	x	x	x
NC(=S)NNc1cc(Cl)cc(Cl)c1	96.9	8.1*	1.1	i	-0.3	17.6*	1.0	9.9
COc1ccc2[nH]c3nc(SCC(=O)Nc4ccc5c(c4)OCO5)nnc3c2c1	92.2	56.5*	8.3	i	7.7	87.6*	9.9	73.3*
CCNC(=S)N(Cc1cc2cc(C)ccc2[nH]c1=O)C1CCCC1	125.3	11.3*	-6.2	i	-3.4	21.7*	-5.4	10.7
CCN(c1ccc(NC(=O)CCNC(=O)c2ccco2)cc1)C(C)C	95.7	-0.4	-1.2	i	-10.9	x	x	x
CCc1nc2c(c(=O)[nH]1)C1(CCCC1)Cc1ccccc1-2	98.2	-0.3	5.2	i	-2.2	x	x	x
O=C(/C(=C\c1ccccc1)c1nc2ccccc2[nH]1)c1ccc(Cl)cc1	124.5	9.7*	10.4	i	8.2	3.8	78.8*	-0.3
Oc1ccccc1-c1nc(NCCN2CCOCC2)c2ccccc2n1	x	-0.5	-5.8	x	0.7	x	x	x
O=C(Cn1c(C(F)(F)F)nc2ccccc21)Nc1ccccc1N1CCOCC1	108.9	-0.6	0.2	i	1.4	x	x	x
